According to ChEMBL document CHEMBL3525996, “Deuterium isotope effects on drug pharmacokinetics. I. System-dependent effects of specific deuteration with aldehyde oxidase cleared drugs” (Drug Metab Dispos, 2012):

Legend:
aldehyde oxidase = experiment: Activity of guinea pig cytosolic aldehyde oxidase; conditions: cytosol (aldehyde oxidase)
[1] = AUC in Hartley guinea pig at 5 mg/kg, iv; type: ADME, organism-based, Cavia porcellus; set-up: dose 5 mg/kg, route intravenous; conditions: plasma
In short: (§1)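 A 1:1 deuterio/proto mixture, ~10 mg/kg total (5 mg/kg per isotopic form), was given orally in water or as an IV bolus via the jugular vein in saline. Animals were male Hartley guinea pigs (325–350 g) or male Sprague-Dawley rats (250–300 g). Carotid blood was sampled from 10 min to 6 h, and plasma was analysed by LC-MS/MS MRM. AUC and t1/2 were calculated between the first and last measured points.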

[2] = AUC in Sprague-Dawley rat at 5 mg/kg, iv; type: ADME, organism-based; set-up: dose 5 mg/kg, route intravenous; conditions: plasma; in short: as §1
[3] = AUC in Hartley guinea pig at 5 mg/kg, po; type: ADME, organism-based, Cavia porcellus; set-up: dose 5 mg/kg, route oral; conditions: plasma; in short: as §1
[4] = Cmax in Hartley guinea pig at 5 mg/kg, po; type: ADME, organism-based, Cavia porcellus; set-up: dose 5 mg/kg, route oral; conditions: in vivo; in short: as §1
[5] = AUC in Sprague-Dawley rat at 5 mg/kg, po; type: ADME, organism-based; set-up: dose 5 mg/kg, route oral; conditions: plasma; in short: as §1
[6] = Cmax in Sprague-Dawley rat at 5 mg/kg, po; type: ADME, organism-based; set-up: dose 5 mg/kg, route oral; conditions: in vivo; in short: as §1
[7] = AUC in Hartley guinea pig at 1 mg/kg, iv; type: ADME, organism-based, Cavia porcellus; set-up: dose 1 mg/kg, route intravenous; conditions: plasma
In short: (§2)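 Male Hartley guinea pigs (325–350 g) or male Sprague-Dawley rats (250–300 g) received a 1:1 deuterio/proto mixture. Oral dose was ~5 mg/kg total (2.5 mg/kg per isotopomer) in water; IV bolus via the jugular vein was ~2 mg/kg total (1 mg/kg per isotopomer) in saline. Carotid blood was drawn between 10 min and 6 h, and plasma was assayed by LC-MS/MS. AUC and t1/2 cover only the first to last measured time points.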

[8] = Half life in Hartley guinea pig at 1 mg/kg, iv; type: ADME, organism-based, Cavia porcellus; set-up: dose 1 mg/kg, route intravenous; conditions: in vivo; in short: as §2
[9] = AUC in Sprague-Dawley rat at 1 mg/kg, iv; type: ADME, organism-based; set-up: dose 1 mg/kg, route intravenous; conditions: plasma; in short: as §2
[10] = Half life in Sprague-Dawley rat at 1 mg/kg, iv; type: ADME, organism-based; set-up: dose 1 mg/kg, route intravenous; conditions: in vivo; in short: as §2
[11] = AUC in Hartley guinea pig at 2.5 mg/kg, po; type: ADME, organism-based, Cavia porcellus; set-up: dose 2.5 mg/kg, route oral; conditions: plasma; in short: as §2
[12] = Cmax in Hartley guinea pig at 2.5 mg/kg, po; type: ADME, organism-based, Cavia porcellus; set-up: dose 2.5 mg/kg, route oral; conditions: in vivo; in short: as §2
[13] = Half life in Hartley guinea pig at 2.5 mg/kg, po; type: ADME, organism-based, Cavia porcellus; set-up: dose 2.5 mg/kg, route oral; conditions: in vivo; in short: as §2
[14] = AUC in Sprague-Dawley rat at 2.5 mg/kg, po; type: ADME, organism-based; set-up: dose 2.5 mg/kg, route oral; conditions: plasma; in short: as §2
[15] = Cmax in Sprague-Dawley rat at 2.5 mg/kg, po; type: ADME, organism-based; set-up: dose 2.5 mg/kg, route oral; conditions: in vivo; in short: as §2
[16] = Half life in Sprague-Dawley rat at 2.5 mg/kg, po; type: ADME, organism-based; set-up: dose 2.5 mg/kg, route oral; conditions: in vivo; in short: as §2

AUC [1] [ng·h/mL]	AUC [2] [ng·h/mL]	AUC [3] [ng·h/mL]	Cmax [4] [ng/mL]	AUC [5] [ng·h/mL]	Cmax [6] [ng/mL]	AUC [7] [ng·h/mL]	half-life [8] [min]	AUC [9] [ng·h/mL]	half-life [10] [min]	AUC [11] [ng·h/mL]	Cmax [12] [ng/mL]	half-life [13] [min]	AUC [14] [ng·h/mL]	Cmax [15] [ng/mL]	half-life [16] [min]	SMILES	Km (aldehyde oxidase) [µM]
–	–	–	–	–	–	–	–	–	–	–	–	–	–	–	–	c1ccc2ncccc2c1 [QUINOLINE]	212
35.6	509	4.25	9.8	1630	1150	–	–	–	–	–	–	–	–	–	–	CCNC(=O)OC1CCN(c2nncc3cc(OC)c(OC)cc23)CC1 [CARBAZERAN]	–
–	–	–	–	–	–	23.2	30	74.4	24	22.2	26.5	30	19.7	24.7	18	N=C(N)NC(=O)c1cnn(-c2cccc3ncccc23)c1C1CC1 [ZONIPORIDE]	–
–	–	–	–	–	–	–	–	–	–	–	–	–	–	–	–	[2H]c1ccc2ccccc2n1	193
–	–	–	–	–	–	40.7	30	77.4	30	25.7	23.3	30	12.7	18.4	18	[2H]c1ccc2c(-n3ncc(C(=O)NC(=N)N)c3C3CC3)cccc2n1	–
206	1270	96	161	3720	1770	–	–	–	–	–	–	–	–	–	–	[2H]c1nnc(N2CCC(OC(=O)NCC)CC2)c2cc(OC)c(OC)cc12	–
